Experimental data from paper PMC3273977 (International Journal of Nanomedicine, 2012).
pIC50: −log10 of the molar value.

How the values were obtained:
[1] = system: α-SMA, collagen IV, and vimentin; test: Immunostaining of fibrotic markers in kidney sections, UUO model; assay type: in vivo; settings: UUO mice 3 days; daily 50 mg/kg sunitinib malate ip
How it was run: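 Male C57Bl/6J mice, 3-day UUO; n=7 per treatment group, n=6 per control. Dosing: single iv test compound (40 mg/kg conjugate) or equimolar iv sunitinib malate (3.4 μmol/kg), or ip sunitinib malate 50 mg/kg with 2nd/3rd doses at 24 and 48 h. Sections 3 μm, peroxide/azide block pH 5.8; 15-min boil citrate pH 6.0 (collagen IV, vimentin) or Tris/EDTA pH 9.0 (α-SMA); primaries 1 h RT (1:400, 1:400, 1:200).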

PDGFR-β = PDGFR-β (Mus musculus, UniProt P05622); test: Western blot of p-PDGFR-β in renal cortex, UUO model; assay type: in vivo; settings: UUO mice 3 days; three daily ip injections 50 mg/kg sunitinib malate
How it was run: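 Male C57Bl/6J mice sacrificed after 3 days UUO; ip sunitinib malate 50 mg/kg, with 2nd/3rd doses at 24 and 48 h. Cortex homogenized in RIPA with protease/phosphatase inhibitors and EDTA. Blots blocked 1 h at room temperature in 5% milk/TBS-T. Probed overnight at 4°C with rabbit anti-p-PDGFR-β (Tyr740, 1:200) or β-actin (1:1000) in TBS-T/5% BSA.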

[2] = Plasma pharmacokinetics after a single intravenous injection; assay type: in vivo, mice
How it was run: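 Male C57Bl/6J mice (n = 15) received one intravenous dose of sunitinib malate, 1.7 μmol/kg (0.9 mg/kg), equimolar to a 20 mg/kg lysozyme conjugate. Blood was taken by cheek puncture at 1 min and at sacrifice time points, then centrifuged. Plasma sunitinib was measured by LC-MS/MS against standards of 10 ng/mL–1 μg/mL. Values are % of dose, assuming plasma volume 0.05 mL/g. Parameters come from two-compartment curve fitting.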

P-glycoprotein (P-gp) = settings: cited from earlier work
[3] = system: collagen 1A2, PAI-1, fibronectin, and MCP-1; test: Renal mRNA expression of profibrotic genes; assay type: in vivo; settings: UUO mice 3 days; three daily ip injections 50 mg/kg sunitinib malate
How it was run: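 Male C57Bl/6J mice, 3-day UUO; groups n=6–7; single iv test compound or sunitinib malate, or ip sunitinib malate 50 mg/kg with later doses at 24 and 48 h. TaqMan qRT-PCR on whole kidney and cortex. mRNA normalized to TBP and expressed relative to non-obstructed control mice (set at 1). Mean ± SEM; one-way ANOVA, P < 0.05.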

[4] = system: UUO-induced tubulointerstitial fibrosis; test: Overall antifibrotic effect in UUO-induced tubulointerstitial fibrosis; assay type: in vivo; settings: UUO mice, daily 50 mg/kg sunitinib malate
How it was run: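 Male C57Bl/6J mice weighing 13–25 g had unilateral ureteral obstruction and were killed after 3 days. Sunitinib malate was given as three daily intraperitoneal injections of 50 mg/kg (94 μmol/kg), n = 7. Controls were normal mice and untreated UUO mice, n = 6 each. Kidneys were scored for collagen IV, vimentin and α-SMA immunostaining and p-PDGFR-β (Tyr740) Western blot. Data are mean ± SEM.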

ABCG2 = settings: cited from earlier work
[5] = Renal accumulation pharmacokinetics after a single intravenous injection; assay type: in vivo, mice
How it was run: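 After one intravenous dose of sunitinib malate, 1.7 μmol/kg (0.9 mg/kg), to male C57Bl/6J mice, kidneys were collected at set times and frozen at −80°C. Kidneys were homogenised in 4% BSA to 0.1 g tissue/mL. Sunitinib was measured by LC-MS/MS against homogenate standards of 10–500 ng/mL, and renal levels are expressed as % of injected dose.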

HK-2 cells = test: In vitro cytotoxicity, sulforhodamine B assay; assay type: cell-based; settings: Homo sapiens, HK-2, 24 h, read-out: IC50 cell viability
[6] = system: tyrosine kinases in HK-2 cells; test: Inhibition of tyrosine kinase phosphorylation after uptake in HK-2 cells; assay type: cell-based, human; settings: 10 μM, 24 hours incubation of HK-2 cells, lysis, ATP stimulation, Western blot
How it was run: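 HK-2 cells were seeded at 1.5 × 10^4 per well, serum-starved overnight, then given 10 μM test compound or 0.1% (v/v) DMSO control for 24 h. Cells were PBS-washed and lysed with protease and phosphatase inhibitors, and protein was measured by BCA. Lysate was mixed with an equal volume of 10 μM ATP in Abl buffer (pH 7.5) and held 60 min at 37°C. 10 μg protein went to SDS-PAGE, anti-phosphotyrosine (PY20) blot and densitometry.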

[7] = mice, single iv, equimolar 1.7 μmol/kg, kidneys
[8] = mice, single iv, equimolar 1.7 μmol/kg, kidneys, listed as sunitinib

Sequence of PDGFR-β (P05622 32-1098): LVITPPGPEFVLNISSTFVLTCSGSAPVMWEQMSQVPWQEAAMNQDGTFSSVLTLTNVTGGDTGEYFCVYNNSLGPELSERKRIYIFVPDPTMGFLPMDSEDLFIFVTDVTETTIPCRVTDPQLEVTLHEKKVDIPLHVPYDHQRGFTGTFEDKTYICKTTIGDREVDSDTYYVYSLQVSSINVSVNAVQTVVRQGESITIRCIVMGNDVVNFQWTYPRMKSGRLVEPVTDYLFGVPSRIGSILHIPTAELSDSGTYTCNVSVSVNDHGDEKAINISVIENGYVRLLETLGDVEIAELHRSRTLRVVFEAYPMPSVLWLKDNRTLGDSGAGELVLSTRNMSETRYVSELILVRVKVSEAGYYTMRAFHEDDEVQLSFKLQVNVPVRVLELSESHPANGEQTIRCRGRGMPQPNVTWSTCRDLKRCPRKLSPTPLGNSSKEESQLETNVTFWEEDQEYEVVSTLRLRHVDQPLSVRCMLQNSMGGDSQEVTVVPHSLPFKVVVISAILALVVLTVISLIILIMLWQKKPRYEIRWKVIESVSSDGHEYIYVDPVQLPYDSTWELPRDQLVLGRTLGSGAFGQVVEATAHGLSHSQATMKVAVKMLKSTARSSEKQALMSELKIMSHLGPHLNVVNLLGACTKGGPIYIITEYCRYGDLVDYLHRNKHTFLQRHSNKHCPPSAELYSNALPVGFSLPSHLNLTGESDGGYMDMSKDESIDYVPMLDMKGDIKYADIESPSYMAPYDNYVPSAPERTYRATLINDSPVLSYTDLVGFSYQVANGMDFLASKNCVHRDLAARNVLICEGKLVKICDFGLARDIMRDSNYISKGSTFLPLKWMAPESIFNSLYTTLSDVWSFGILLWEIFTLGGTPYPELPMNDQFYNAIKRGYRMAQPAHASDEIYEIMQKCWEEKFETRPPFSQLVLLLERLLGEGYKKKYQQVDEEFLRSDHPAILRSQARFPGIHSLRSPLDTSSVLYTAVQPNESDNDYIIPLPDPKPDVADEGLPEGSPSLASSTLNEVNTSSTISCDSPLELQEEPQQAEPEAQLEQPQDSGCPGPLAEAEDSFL

half-life ([2]; C57Bl/6J, mouse, plasma, iv, 0.9 mg/kg): 25 min
Peripheral distribution volume (V2) ([2]; mice, single iv, equimolar 1.7 μmol/kg, plasma): 87 mL
initial distribution volume (V1) relative to 17864-ULS-lysozyme ([2]; mice, single iv, equimolar dose): over 15 fold
half-life ([5]; C57BI/6 J, mouse, kidneys, iv, 0.9 mg/kg): 66 min
time to almost complete elimination from the kidneys ([5]; mice, after administration): ≤ 12 h
time to maximum renal levels ([5]; mice, single iv, equimolar 1.7 μmol/kg): ≤ 30 min
AUC0–∞ [5, 7]: 9.4% dose*hours
Cmax (% of the dose) [5, 7]: 4.9%
AUC0–∞ [5, 8]: 9.4 % dose*hours
Cmax (% of the dose) [5, 8]: 4.9%
Compound: CCN(CC)CCNC(=O)c1c(C)[nH]c(/C=C2\C(=O)Nc3ccc(F)cc32)c1C [Sunitinib, sunitinib]
renal deposition of α-SMA, collagen IV, and vimentin [1]: decreased the deposition of vimentin in the kidneys, although these differences were not significant
p-PDGFR-β levels in the renal cortex (PDGFR-β): decreased p-PDGFR-β levels in the renal cortex
substrate of efflux transporter P-gp (P-glycoprotein (P-gp)): substrate
renal mRNA expression of collagen 1A2, PAI-1, fibronectin, MCP-1 [3]: significantly lower renal mRNA levels of collagen 1A2 and fibronectin
antifibrotic effect ([4]; listed as sunitinib): reduction of some of the studied markers
antifibrotic effect ([4]; listed as sunitinib malate): antifibrotic responses
substrate of efflux transporter ABCG2 (ABCG2): substrate
pIC50 (HK-2 cells): 4.92
inhibitory effect on phosphorylation of tyrosine kinases [6]: strongly inhibited multiple kinases
